Experimental findings from ChEMBL document CHEMBL4270490, “Synthesis and biological evaluation of morpholine-substituted diphenylpyrimidine derivatives (Mor-DPPYs) as potent EGFR T790M inhibitors with improved activity toward the gefitinib-resistant non-small cell lung cancers (NSCLC)” (Eur J Med Chem, 2017) are described below.

The test system of data set [1] is A-431. In words: Antiproliferative activity against human A431 cells incubated for 72 hrs by MTT assay. It is filed as functional, cell-based. Particulars: A-431, 72 h. On the technique in general: Formazan colour is commonly taken as a measure of viable cells.
Data set [2] has as its system HCC827. In words: Antiproliferative activity against human HCC827 cells incubated for 72 hrs by MTT assay. It is filed as functional, cell-based. Particulars: HCC827, 72 h.
Data set [3] relates to A549. The data set can be described thus: Antiproliferative activity against human A549 cells incubated for 72 hrs by MTT assay. Format: functional, cell-based. Particulars: A549, 72 h.
Data set [4] is described as follows: Antiproliferative activity against NHBE cells incubated for 72 hrs by MTT assay. Format: ADME, cell-based. Particulars: Homo sapiens.
Data set [5] concerns NCI-H1975. The data set can be described thus: Antiproliferative activity against human NCI-H1975 cells incubated for 72 hrs by MTT assay. It is filed as functional, cell-based. The settings on record: NCI-H1975, 72 h.
In data set [6] the target is Epidermal growth factor receptor (Homo sapiens, UniProt P00533, L858R/T790M). In words: biochemical. It is filed as cell-based, Sf9.
In data set [7] the target is T1, Epidermal growth factor receptor (Homo sapiens, UniProt P00533). It is filed as cell-based, Sf9.
Data set [8] deals with NCI-H1975. The data set can be described thus: Antitumor activity against human NCI-H1975 cells xenografted in STOCK-Foxn1nu/Nju nude mouse assessed as inhibition of tumor growth at 50 mg/kg/day, po qd for 14 days relative to untreated control. Format: functional. Particulars: 336 h, read-out: TGI. In outline:
(§1)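 Nude mice (STOCK-Foxn1nu/Nju, 5–6 weeks, 20–25 g) were given s.c. 3×10⁶ H1975 cells in 0.1 mL PBS in the right oxter. Dosing began three days after implant, with random allocation to groups. Doses were 10, 20 or 50 mg/kg, oral, once daily for 14 days; vehicle controls got oral 25% PEG-400. Tumor volume was taken as A×B²/2 from perpendicular diameters. Tumors were excised and weighed at the end. n = 5, mean ±SD.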
(A xenograft is tissue or cells of one species grown in another, often human tumour cells in immunodeficient mice.)

The test system of data set [9] is NCI-H1975. In words: Antitumor activity against human NCI-H1975 cells xenografted in STOCK-Foxn1nu/Nju nude mouse assessed as inhibition of tumor growth at 10 mg/kg/day, po qd for 14 days relative to untreated control. Format: functional. The settings on record: 336 h, read-out: TGI. In outline:
as §1

In data set [10] the target is T1, Epidermal growth factor receptor. The data set can be described thus: Inhibition of wild type EGFR phosphorylation in human A431 cells assessed as reduction in AKT phosphorylation at 0.2 to 5 uM by Western blotting assay. It is filed as cell-based. In outline: (§2)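 H1975 and A431 cells were treated and then lysed. Lysates were cleared at 12,000 g, 15 min, 4 °C. 50 µg protein was run on 8–12% SDS-PAGE and transferred to PVDF. Membranes were blocked in 5% skim milk, then probed for EGFR, p-EGFR, AKT, p-AKT, ERK, p-ERK and actin. Detection was by ECL. Band IOD was normalized to actin.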
In general terms: Immunoblotting shows a protein as a band on a membrane.

Data set [11] deals with Epidermal growth factor receptor (Homo sapiens), P00533 [L858R,T790M]. In words: Inhibition of EGFR L858R/T790M mutant phosphorylation in human NCI-H1975 cells at 0.2 to 5 uM by Western blotting assay. It is filed as cell-based. In outline:
as §2

Data set [12] concerns the target T1, Epidermal growth factor receptor. In words: Inhibition of wild type EGFR phosphorylation in human A431 cells at 0.2 to 5 uM by Western blotting assay. It is filed as cell-based. In outline: as §2
Data set [13] has the same target. In words: Inhibition of wild type EGFR phosphorylation in human A431 cells assessed as reduction in ERK phosphorylation at 0.2 to 5 uM by Western blotting assay. It is filed as cell-based. In outline: as §2
The test system of data set [14] is Mus musculus. In words: Toxicity in human NCI-H1975 cells xenografted STOCK-Foxn1nu/Nju nude mouse assessed as drug tolerability 10 to 50 mg/kg/day, po qd for 14 days relative to untreated control. It is filed as organism-based. The settings on record: in vivo, 336 h. In outline:
(§3)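 Female/male unstated; 5–6-week-old nude mice (20–25 g) implanted subcutaneously in the right oxter with 3×10⁶ H1975 cells in 0.1 mL PBS. After 3 days, mice were randomised into groups and dosed orally once daily for 14 days at 10, 20 or 50 mg/kg; controls received oral 25% PEG-400. Tumour volume was taken as A×B²/2. Body weight and mortality were monitored. Tumours were weighed at sacrifice. n = 5.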

In data set [15] the test system is NCI-H1975. In words: Antitumor activity against human NCI-H1975 cells xenografted in STOCK-Foxn1nu/Nju nude mouse assessed as inhibition of tumor growth at 10 to 50 mg/kg/day, po qd for 14 days relative to untreated control. It is filed as functional, organism-based. In outline: as §1
The test system of data set [16] is Epidermal growth factor receptor (Homo sapiens), P00533 [L858R,T790M]. The data set can be described thus: Inhibition of EGFR L858R/T790M mutant phosphorylation in human NCI-H1975 cells at 5 uM by Western blotting assay. Format: cell-based. In outline: as §2
Data set [17] shares this test system. In words: Inhibition of EGFR L858R/T790M mutant phosphorylation in human NCI-H1975 cells assessed as reduction in ERK phosphorylation at 0.2 to 5 uM by Western blotting assay. Format: cell-based. In outline:
as §2

In data set [18] the test system is Mus musculus. The data set can be described thus: Toxicity in human NCI-H1975 cells xenografted STOCK-Foxn1nu/Nju nude mouse assessed as body weight loss 10 to 50 mg/kg/day, po qd for 14 days relative to untreated control. It is filed as organism-based. The settings on record: in vivo, 336 h. In outline: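 Body weight was tracked over 14 days of once-daily oral dosing at 10, 20 or 50 mg/kg, against 25% PEG-400 vehicle. Mice were nude (STOCK-Foxn1nu/Nju, 5–6 weeks, 20–25 g) carrying s.c. H1975 xenografts (3×10⁶ cells in PBS). Dosing started three days after implant. n = 5, mean ±SD.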

Data set [19] has as its system NCI-H1975. The data set can be described thus: Antitumor activity against human NCI-H1975 cells xenografted in STOCK-Foxn1nu/Nju nude mouse assessed as inhibition of tumor growth at 20 mg/kg/day, po qd for 14 days relative to untreated control. Particulars: 336 h, read-out: TGI. Format: functional. In outline: as §3
In data set [20] the test system is Epidermal growth factor receptor (Homo sapiens), P00533 [L858R,T790M]. In words: Inhibition of EGFR L858R/T790M mutant phosphorylation in human NCI-H1975 cells assessed as reduction in AKT phosphorylation at 0.2 to 5 uM by Western blotting assay. It is filed as cell-based. In outline: as §2
Data set [21] has as its system Mus musculus. In words: Toxicity in human NCI-H1975 cells xenografted STOCK-Foxn1nu/Nju nude mouse assessed as mouse mortality 10 to 50 mg/kg/day, po qd for 14 days relative to untreated control. Format: organism-based. The settings on record: in vivo, 336 h. In outline:
as §3

Chain of Epidermal growth factor receptor (Homo sapiens), P00533 [L858R,T790M] (P00533 whole entry T790M/L858R, looked up): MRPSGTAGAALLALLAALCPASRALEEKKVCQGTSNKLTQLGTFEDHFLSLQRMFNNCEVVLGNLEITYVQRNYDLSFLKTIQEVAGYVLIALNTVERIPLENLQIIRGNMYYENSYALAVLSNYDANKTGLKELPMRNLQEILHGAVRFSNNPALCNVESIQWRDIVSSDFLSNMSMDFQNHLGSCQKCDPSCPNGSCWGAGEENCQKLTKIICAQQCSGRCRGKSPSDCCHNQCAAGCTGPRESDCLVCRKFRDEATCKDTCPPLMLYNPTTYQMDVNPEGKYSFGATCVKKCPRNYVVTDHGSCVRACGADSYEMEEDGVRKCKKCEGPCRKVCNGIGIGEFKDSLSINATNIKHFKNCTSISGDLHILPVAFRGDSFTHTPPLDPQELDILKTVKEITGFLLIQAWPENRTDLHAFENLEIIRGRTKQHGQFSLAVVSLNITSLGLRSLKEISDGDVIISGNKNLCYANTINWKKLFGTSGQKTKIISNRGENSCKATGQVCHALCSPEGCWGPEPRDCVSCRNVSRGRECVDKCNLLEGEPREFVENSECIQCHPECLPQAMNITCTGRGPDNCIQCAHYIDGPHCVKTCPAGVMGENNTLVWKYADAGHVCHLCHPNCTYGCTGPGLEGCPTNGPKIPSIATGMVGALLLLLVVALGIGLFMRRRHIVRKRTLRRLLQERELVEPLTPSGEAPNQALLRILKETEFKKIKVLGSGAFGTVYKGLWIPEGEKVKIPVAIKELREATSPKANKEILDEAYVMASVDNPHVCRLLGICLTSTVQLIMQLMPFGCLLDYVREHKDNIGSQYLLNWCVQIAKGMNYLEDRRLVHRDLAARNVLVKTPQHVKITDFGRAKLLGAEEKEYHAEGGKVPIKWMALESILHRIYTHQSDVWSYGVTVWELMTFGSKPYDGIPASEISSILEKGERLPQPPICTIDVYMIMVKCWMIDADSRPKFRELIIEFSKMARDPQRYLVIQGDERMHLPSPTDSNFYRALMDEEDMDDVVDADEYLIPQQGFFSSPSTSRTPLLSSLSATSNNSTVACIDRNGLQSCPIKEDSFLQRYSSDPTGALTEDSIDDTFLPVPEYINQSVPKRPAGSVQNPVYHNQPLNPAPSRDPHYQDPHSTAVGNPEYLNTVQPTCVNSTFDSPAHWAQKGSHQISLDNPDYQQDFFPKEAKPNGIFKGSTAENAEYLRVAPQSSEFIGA
T1 sequence (P00533 whole entry): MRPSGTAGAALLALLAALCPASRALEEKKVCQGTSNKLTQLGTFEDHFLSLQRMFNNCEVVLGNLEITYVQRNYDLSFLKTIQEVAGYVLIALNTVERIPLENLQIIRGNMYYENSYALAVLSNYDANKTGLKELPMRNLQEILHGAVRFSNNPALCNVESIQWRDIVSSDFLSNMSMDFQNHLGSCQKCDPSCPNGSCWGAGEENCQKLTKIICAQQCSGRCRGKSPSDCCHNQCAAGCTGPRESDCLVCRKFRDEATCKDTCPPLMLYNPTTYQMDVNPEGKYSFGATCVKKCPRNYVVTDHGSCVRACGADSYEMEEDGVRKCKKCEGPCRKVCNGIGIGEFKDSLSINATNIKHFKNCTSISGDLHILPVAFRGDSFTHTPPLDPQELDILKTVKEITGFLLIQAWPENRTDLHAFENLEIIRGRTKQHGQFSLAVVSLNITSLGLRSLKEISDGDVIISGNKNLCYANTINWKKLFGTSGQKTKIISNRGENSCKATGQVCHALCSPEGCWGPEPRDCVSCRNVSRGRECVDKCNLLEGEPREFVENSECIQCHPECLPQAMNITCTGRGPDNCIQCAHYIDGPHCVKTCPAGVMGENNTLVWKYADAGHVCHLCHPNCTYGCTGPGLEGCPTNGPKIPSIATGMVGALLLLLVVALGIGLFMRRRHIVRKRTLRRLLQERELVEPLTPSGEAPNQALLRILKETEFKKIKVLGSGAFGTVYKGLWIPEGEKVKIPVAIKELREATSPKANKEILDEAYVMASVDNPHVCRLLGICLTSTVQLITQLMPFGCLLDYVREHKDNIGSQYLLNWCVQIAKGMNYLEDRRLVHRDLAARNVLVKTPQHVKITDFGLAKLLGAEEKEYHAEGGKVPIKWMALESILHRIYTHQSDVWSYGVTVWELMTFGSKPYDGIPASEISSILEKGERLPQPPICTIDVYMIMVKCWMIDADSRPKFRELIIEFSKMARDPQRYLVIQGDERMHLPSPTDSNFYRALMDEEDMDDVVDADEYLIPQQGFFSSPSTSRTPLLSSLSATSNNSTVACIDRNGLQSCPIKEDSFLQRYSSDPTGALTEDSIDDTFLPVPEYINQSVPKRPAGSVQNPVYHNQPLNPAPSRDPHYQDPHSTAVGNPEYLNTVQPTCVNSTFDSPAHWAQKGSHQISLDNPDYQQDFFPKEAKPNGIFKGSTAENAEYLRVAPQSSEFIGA
Chain of Epidermal growth factor receptor (Homo sapiens, UniProt P00533, L858R/T790M) (P00533 25-1210 T790M/L858R limits assumed): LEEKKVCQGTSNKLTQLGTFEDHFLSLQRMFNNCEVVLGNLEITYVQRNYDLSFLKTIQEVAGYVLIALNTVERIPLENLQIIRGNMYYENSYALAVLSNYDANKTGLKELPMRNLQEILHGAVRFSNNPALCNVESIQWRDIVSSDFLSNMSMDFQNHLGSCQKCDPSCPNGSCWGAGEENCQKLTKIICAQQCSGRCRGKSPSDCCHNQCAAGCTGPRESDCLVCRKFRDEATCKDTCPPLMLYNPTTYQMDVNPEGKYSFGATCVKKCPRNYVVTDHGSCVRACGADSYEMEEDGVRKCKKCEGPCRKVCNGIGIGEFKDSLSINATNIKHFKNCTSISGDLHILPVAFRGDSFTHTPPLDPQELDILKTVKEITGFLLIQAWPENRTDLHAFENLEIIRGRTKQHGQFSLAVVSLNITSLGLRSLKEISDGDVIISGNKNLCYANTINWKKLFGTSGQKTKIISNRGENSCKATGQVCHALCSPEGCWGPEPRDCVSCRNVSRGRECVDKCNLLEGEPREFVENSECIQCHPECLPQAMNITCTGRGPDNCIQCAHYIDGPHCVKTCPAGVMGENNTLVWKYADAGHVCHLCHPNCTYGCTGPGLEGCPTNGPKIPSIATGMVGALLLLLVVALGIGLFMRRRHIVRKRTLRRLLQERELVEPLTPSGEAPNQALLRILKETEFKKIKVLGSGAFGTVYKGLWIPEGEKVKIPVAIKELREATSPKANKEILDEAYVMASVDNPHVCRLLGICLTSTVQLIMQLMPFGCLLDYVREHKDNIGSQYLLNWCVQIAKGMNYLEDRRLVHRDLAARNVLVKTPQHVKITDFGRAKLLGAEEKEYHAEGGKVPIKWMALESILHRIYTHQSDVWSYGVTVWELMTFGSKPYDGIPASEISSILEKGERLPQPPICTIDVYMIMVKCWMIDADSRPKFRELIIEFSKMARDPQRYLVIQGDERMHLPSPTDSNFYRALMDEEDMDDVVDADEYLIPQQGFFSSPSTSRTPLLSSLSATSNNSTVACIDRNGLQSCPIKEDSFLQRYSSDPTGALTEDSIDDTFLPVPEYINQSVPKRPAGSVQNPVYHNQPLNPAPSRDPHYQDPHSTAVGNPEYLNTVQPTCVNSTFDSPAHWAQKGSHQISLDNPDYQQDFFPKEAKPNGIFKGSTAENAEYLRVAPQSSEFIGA

As usually defined, the IC50 is the point on the concentration scale where inhibition reaches its midpoint. On to `C=CC(=O)Nc1ccccc1Nc1nc(Nc2ccc(OCCN3CCOCC3)cc2)ncc1Cl`, for which the IC50 was 478 nM in data set [1]; 524 nM in [2]; 4700 nM in data set [3]; above 40000 nM in data set [4]; 240 nM in data set [5].

With `C=CC(=O)Nc1cccc(Nc2nc(Nc3ccc(CC(=O)N4CCOCC4)cc3)ncc2Cl)c1`, the IC50 in [1] is 760 nM; in data set [2], 58 nM; in [6], 96.6 nM; in [7], below 500 nM; in data set [3], 1660 nM; in data set [4], 22000 nM. Besides, the midpoint of inhibition in data set [5], the IC50, lay at 256 nM.

Consider `C=CC(=O)Nc1cccc(Nc2nc(Nc3ccc(N4CCN(C(C)=O)CC4)cc3OC)ncc2C(F)(F)F)c1` [ROCILETINIB], for which the IC50 in data set [2] is 31 nM; in data set [3], 3240 nM; in data set [4], above 40000 nM; in data set [5], 299 nM. Further, in data set [8], the inhibition in vivo at 50 mg/kg/day is 70.2%.

Take `C=CC(=O)Nc1cccc(Oc2nc(Nc3ccc(CC(=O)N4CCOCC4)cc3)ncc2Cl)c1`: the IC50 in [1] was 2190 nM; in data set [2], 48 nM; in data set [6], 101 nM; in data set [7] it was 996 nM; in data set [3], 2940 nM; in data set [4], above 40000 nM. For the same compound, the IC50 in data set [5] was determined as 296 nM.

As for `C=CC(=O)Nc1cccc(Nc2nc(Nc3ccc(OCCN4CCOCC4)cc3)ncc2Cl)c1`, the IC50 is 385 nM in data set [1]; 43 nM in data set [2]; 94.7 nM in data set [6]; 961 nM in data set [7]; 5710 nM in data set [3]; 31500 nM in data set [4]. Further, the IC50 in [5] amounted to 215 nM.

In the case of `C=CC(=O)Nc1cccc(Nc2nc(Nc3ccc(OCCN4CCOCC4)c(Cl)c3)ncc2Cl)c1`, the IC50 in data set [1] is 870 nM; in [2] it was 57 nM; in data set [6], above 100 nM; in data set [7], above 1000 nM; in [3], 14000 nM; in [4] it was 22400 nM. The compound also displayed an IC50 in [5] of 500 nM.

In the case of `C=CC(=O)Nc1ccccc1Nc1nc(Nc2ccc(CN3CCOCC3)cc2)ncc1Cl`, the IC50 is 112 nM in data set [1]; 995 nM in data set [2]; 15.3 nM in [6]; above 800 nM in [7]; 2640 nM in data set [3]; above 40000 nM in [4]. The same compound showed an IC50 in [5] of 104 nM.

Turning to `C=CC(=O)Nc1ccccc1Nc1nc(Nc2ccc(OCC(=O)N3CCOCC3)cc2)ncc1Cl`, the IC50 came to 42 nM in data set [1]; 418 nM in data set [2]; 24.8 nM in data set [6]; 143 nM in [7]; 2650 nM in data set [3]; 39500 nM in data set [4]. Further, the 50% inhibitory concentration (IC50) in [5] worked out at 132 nM.

Consider `C=CC(=O)Nc1ccccc1Nc1nc(Nc2ccc(NC(=O)CN3CCOCC3)cc2)ncc1Cl`, for which the IC50 in data set [1] came out at 104 nM; in [2], 491 nM; in data set [6], 21.7 nM; in [7], 592 nM; in data set [3] it was 5110 nM; in [4], 21600 nM. The compound also yielded an IC50 in data set [5] of 128 nM.

`C=CC(=O)Nc1cccc(Nc2nc(Nc3ccc(CN4CCOCC4)cc3OC)ncc2Cl)c1`: the IC50 is 2060 nM in data set [1]; 52 nM in data set [2]; 17 nM in data set [6]; above 500 nM in data set [7]; 16600 nM in [3]; 28800 nM in data set [4]. The compound also returned an IC50 in data set [5] of 287 nM.

For orientation: inhibition means the percentage by which the read-out fell short of the control. As for `C=CC(=O)Nc1cccc(Nc2nc(Nc3ccc(CN4CCOCC4)cc3)ncc2Cl)c1`, in data set [9], the inhibition in vivo at 10 mg/kg/day was 39%. Also, the “inhibition (INH)” value in data set [10], in [12] and in data set [13] was “Dose-dependent effect” throughout. Also, the IC50 in data set [1] was 382 nM; in data set [2], 44 nM; in [3], 4450 nM; in data set [4] it was above 40000 nM; in [5], 37 nM. Also, the inhibition entry in data set [11] was “Dose-dependent effect”; in data set [16] it was 100%; in data set [17] it was “Dose-dependent effect”; in [20], “Dose-dependent effect”. Also, the Activity entry in [14] is listed as “Non-Toxic”; in [18], below 5%; in data set [21], “Non-Toxic”. Further, in data set [15], the TGI entry was “Dose-dependent effect”. Moreover, in data set [8], the inhibition in vivo at 50 mg/kg/day stood at 64.6%. Moreover, in data set [19], the inhibition in vivo at 20 mg/kg/day was 45.3%.

Take `C=CC(=O)Nc1cccc(Nc2nc(Nc3ccc(CN4CCOCC4)cc3)ncc2F)c1`: the IC50 came to 444 nM in data set [1]; 41 nM in data set [2]; 80.8 nM in [6]; 500 nM in data set [7]; 4460 nM in data set [3]; 22700 nM in data set [4]. In [5], the IC50 came to 609 nM.

On to `C=CC(=O)Nc1cc(Nc2nccc(-c3cn(C)c4ccccc34)n2)c(OC)cc1N(C)CCN(C)C` [OSIMERTINIB], for which the inhibition in vivo at 20 mg/kg/day in data set [19] was determined as 98.8%.

As to `C=CC(=O)Nc1ccccc1Nc1nc(Nc2ccc(OCCCN3CCOCC3)cc2)ncc1Cl`, the IC50 in data set [1] was 584 nM; in [2] it was 587 nM; in data set [6] it was 21.5 nM; in [7], 767 nM; in data set [3], 4740 nM; in [4], above 40000 nM. In data set [5], the IC50 is 217 nM.
